Drawing on ChEMBL document CHEMBL1141576, “Design of new potent and selective secretory phospholipase A2 inhibitors. Part 5: synthesis and biological activity of 1-alkyl-4-[4,5-dihydro-1,2,4-[4H]-oxadiazol-5-one-3-ylmethylbenz-4'-yl(oyl)] piperazines” (Bioorg Med Chem, 2008), this text covers IC50, logP and Activity for 21 compounds.

Series [1] addresses T1, Phospholipase A2, membrane associated (Homo sapiens, UniProt P14555).
T1 sequence (P14555 whole entry): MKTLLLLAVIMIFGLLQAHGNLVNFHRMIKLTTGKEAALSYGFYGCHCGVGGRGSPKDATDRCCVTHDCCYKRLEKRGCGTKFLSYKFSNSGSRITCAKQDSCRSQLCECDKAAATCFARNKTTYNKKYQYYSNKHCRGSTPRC
In words: Inhibition of human recombinant PLA2 by fluorometric assay. The essentials:
(§1)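 Fluorimetric PLA2 assay after Radvanyi et al. Enzymes were secretory human recombinant group II PLA2 and secretory porcine pancreatic group I PLA2. Concentration of the fluorescent substrate determined by UV spectrometry in a quartz cell. Values reported as IC50.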

For series [2], the target named is Phospholipase A2, major isoenzyme (Sus scrofa, UniProt P00592). In words: Inhibition of pig pancreatic PLA2 by fluorometric assay. The essentials:
as §1

A short description of series [3]: Lipophilicity, log P of the compound. The settings on record: octanol/water. Type of series: physicochemical. The essentials: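 logP of the free base calculated with Rekker's hydrophobic fragmental constants method.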
Series [4] relates to Rattus norvegicus. The experiment in a line: Inhibition of carrageenan-induced hind paw edema in rat assessed as decrease in paw volume at 10 mg/kg, po after 5 hrs. Also noted: scale not given: the % may be the effect or the level left. In kind it is functional. The essentials:
(§2)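 Rats. Compound given ip or orally 1 h before carrageenan injection into the hind leg; doses 5, 10 and 20 mg/kg. Indomethacin used as positive control. Edema volume measured at 0, 3 and 5 h after carrageenan.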
(In the carrageenan paw model, swelling and tenderness develop within hours.)

In series [5] the test system is Mus musculus. In words: Antiinflammatory activity against croton oil-induced ear edema in mouse at 1 mg/ear. Type of series: functional. The essentials: (§3)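 Mice, anaesthetized. Test compound applied locally to inner surface of ear (or given per os); 1 h later croton oil applied to the ear to induce edema. 5 h after croton oil, edematous tissue punched out with a gimlet and compared with tissue from a control site to calculate percent inhibition. Results reported as mean of the animals tested, with number of experiments.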

Series [6] relates to Rattus norvegicus. In words: Inhibition of carrageenan-induced hind paw edema in rat assessed as decrease in paw volume at 10 mg/kg. In kind it is functional. Also noted: scale not given: the % may be the effect or the level left. The essentials:
as §2

Series [7] relates to Mus musculus. The experiment in a line: Antiinflammatory activity against croton oil-induced ear edema in mouse at 0.5 mg/ear. Type of series: functional. The essentials:
as §3

Phospholipase A2, major isoenzyme, sequence (P00592 whole entry): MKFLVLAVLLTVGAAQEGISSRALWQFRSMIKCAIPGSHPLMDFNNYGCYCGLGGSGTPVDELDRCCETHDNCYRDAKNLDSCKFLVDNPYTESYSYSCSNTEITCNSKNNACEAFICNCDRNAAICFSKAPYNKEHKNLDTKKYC

As usually defined, the IC50 is the point on the concentration scale where inhibition reaches its midpoint. A word on the logP: it is the decadic logarithm of the partition coefficient of the neutral form, usually between octanol and water. Regarding `CCCCCCCCCCCCCCN1CCN(C(=O)c2ccc(CCCc3noc(=O)[nH]3)cc2)CC1`, the values for the IC50 in series [1] and in series [2] were 5.3 µM and more than 100 µM, respectively. Further, the logP in series [3] (read-out: LogP) was found to be 6.81.
As to `CCCCCCCCCCCCCCN1CCN(C(=O)c2ccc(CCc3nc(=O)o[nH]3)cc2)CC1`, the IC50 in series [1] is 18.7 µM; in series [2], more than 100 µM. Besides, the logP in series [3] (read-out: LogP) stood at 6.3.
Consider `CCCCCCCCCCCCCCN1CCN(C(=O)c2ccc(Cc3noc(=O)[nH]3)cc2)CC1`, for which the IC50 in series [1] is 9 µM; in series [2], more than 100 µM. Also, the figures for the Activity with Rattus norvegicus [4] and in the series with Mus musculus [5] were 65% and 47.83%, respectively. The logP in series [3] (read-out: LogP) is 5.78.
Take `CCCCCCCCCCCCCCCCN1CCN(C(=O)c2ccc(Cc3nc(=O)o[nH]3)cc2)CC1`: the values for the IC50 in series [1] and in series [2] were 4 µM and more than 100 µM, respectively. Also, the logP in series [3] (read-out: LogP) is 6.81.
For `CCCCCCCCCCCCCCCCN1CCN(Cc2ccc(-c3noc(=O)[nH]3)cc2)CC1`, the IC50 in series [1] and in series [2] was more than 100 µM in each case. Besides, the logP in series [3] (read-out: LogP) came out at 6.34.
For `CCCCCCCCCCCCCCN1CCN(Cc2ccc(-c3nc(=O)o[nH]3)cc2)CC1`, the IC50 in series [1] and in series [2] was more than 100 µM each time. Besides, in series [3] (read-out: LogP), the logP came out at 5.3.
With `CCCCCCCCCCCCCCCCN1CCN(c2ccc(Cc3noc(=O)[nH]3)cc2)CC1`, the IC50 in series [1] is 3.5 µM; in series [2], more than 100 µM. In addition, in series [3] (read-out: LogP), the logP was 6.98.
The like results for `CCCCCCCCCCCCCCCCN1CCN(Cc2ccc(Cc3noc(=O)[nH]3)cc2)CC1` were, in that order, 10 µM, more than 100 µM and 6.63.
For the compound `CCCCCCCCCCCCCCCCCCCCN1CCN(C(=O)c2ccc(Cc3noc(=O)[nH]3)cc2)CC1`, the figures for the IC50 in series [1] and in series [2] were 0.1 µM and more than 100 µM, respectively. Moreover, the logP in series [3] (read-out: LogP) worked out at 8.89.
As for `CCCCCCCCCCCCCCCCCCCCCCN1CCN(C(=O)c2ccc(Cc3noc(=O)[nH]3)cc2)CC1`, the figures for the IC50 in series [1] and in series [2] were 0.1 µM and more than 100 µM, respectively. Also, in series [3], the logP is on record as 9.932.
For `CCCCCCCCCCCCCCN1CCN(Cc2ccc(Cc3noc(=O)[nH]3)cc2)CC1`, the IC50 in series [1] was more than 10 µM; in series [2], more than 100 µM. Further, the values for the Activity with Rattus norvegicus [6] and in the series with Mus musculus [5] were 79% and 51.45%, respectively. In addition, the logP in series [3] (read-out: LogP) worked out at 5.59.
On to `CCCCCCCCCCCCCCCCCCN1CCN(C(=O)c2ccc(-c3noc(=O)[nH]3)cc2)CC1`, for which the IC50 in series [1] was 1.1 µM; in series [2] it was more than 100 µM. For the same compound, in series [3] (read-out: LogP), the logP was determined as 7.56.
Take `CCCCCCCCCCCCCCN1CCN(c2ccc(Cc3nc(=O)o[nH]3)cc2)CC1`: the IC50 in series [1] was 4.5 µM; in series [2] it was more than 100 µM. For the same compound, in series [3] (read-out: LogP), the logP was 5.95.
In series [2], `CCCCCCCCCCCCCCCCCCN1CCN(c2ccc(Cc3noc(=O)[nH]3)cc2)CC1` had an IC50 of more than 100 µM. The logP in series [3] (read-out: LogP) turned out to be 8.02.
Take `CCCCCCCCCCCCCCOc1ccc(Cc2noc(=O)[nH]2)cc1`: in series [2], the IC50 was more than 100 µM.
`CCCCCCCCCCCCCCCCCCN1CCN(Cc2ccc(-c3noc(=O)[nH]3)cc2)CC1`: the IC50 is 5.08 µM in series [1] and more than 100 µM in series [2]. Also, the logP in series [3] (read-out: LogP) was 7.37.
Take `COc1ccc2c(c1)c(CC(=O)O)c(C)n2C(=O)c1ccc(Cl)cc1` [INDOMETHACIN]: the Activity with Rattus norvegicus [4] stood at 16%; with Mus musculus [7], 43.11%; in the series on Rattus norvegicus [6], 73%.
With `CCCCCCCCCCCCCCCCN1CCN(C(=O)c2ccc(-c3nc(=O)o[nH]3)cc2)CC1`, the IC50 in series [1] and in series [2] was more than 100 µM throughout. In series [3] (read-out: LogP), the logP was found to be 6.53.
Take `CCCCCCCCCCCCCCCCCCN1CCN(C(=O)c2ccc(Cc3noc(=O)[nH]3)cc2)CC1`: the IC50 in series [1] is 0.8 µM; in series [2] it was more than 100 µM. Also, the logP in series [3] (read-out: LogP) amounted to 7.86.
As for `CCCCCCCCCCCCCCCCCCN1CCN(Cc2ccc(Cc3nc(=O)o[nH]3)cc2)CC1`, the values for the IC50 in series [1] and in series [2] were 2.2 µM and more than 100 µM, respectively. Moreover, in series [3] (read-out: LogP), the logP was found to be 7.67.
As to `CCCCCCCCCCCCCCN1CCN(C(=O)c2ccc(-c3nc(=O)o[nH]3)cc2)CC1`, the IC50 in series [1] and in series [2] was more than 100 µM throughout. Besides, the logP in series [3] (read-out: LogP) came to 5.48.
